High-throughput results: PubChem BioAssay, several laboratories
This is a sample that favours compounds with a hit; in the whole collection about 3.3% have one here.
Arrestin-AP2 inh – blocks beta-arrestin peptide binding to AP2 adaptin; FITC-arrestin peptide / GST-AP2 beads, flow cytometry; AP2 beta2 appendage carries R879A mutation; inhibition, % at 10 µM; 340,000 compounds, 0.31% hits; AID 504490;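 active = inhibition above a set limit, near 3 SD of compounds lacking own fluorescence, cut at about 54% in these data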;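 note: plate controls were DMSO wells for no effect and 5 µM unlabelled arrestin peptide for full effect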
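Measured by: flow cytometry, FL1 (488/535 nm); Material: AP2 appendage R879A on GSH beads; Evaluation: percent response; Timing: pre-incubation 12 min, peptide binding 1 h, room temperature; Also added: 50 nM FITC-arrestin peptide; Medium: PBS with 0.05% Tween 20 and 0.1% BSA.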
Myeloid diff 2 – promotes myeloid progenitor differentiation; ER-HoxA9 myeloid progenitors, lysozyme-GFP differentiation, flow cytometry; AID 624256; calls only at 10 µM; 360,000 compounds, 1% hits;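 active = normalized GFP-positive differentiation at or above the plate's own cutoff, the solvent-only control mean plus 3 SD; inconclusive = no clear call, values can overlap the other calls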;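 note: cells exposed to compound for four days before flow analysis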
NRP1-CendR mod – alters CendR peptide binding to human NRP-1; O14786; FAM-RPARPAR peptide binding to NRP-1, fluorescence polarization; inhibition, % at 25 µM; 360,000 compounds, 0.85% hits;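 active = inhibition or corrected inhibition above about 18%, plus a signal ratio from 0.5 to 1.5, limit read from the data, passing the limit was not always enough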
Granule exo inh – blocks lytic granule exocytosis | inhibition, % at 10 µM | 360,000 compounds, 0.66% hits | AID 651702 | TALL-104 LAMP-1 surface exposure, flow cytometry; cells stimulated with thapsigargin and PMA;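 active = inhibition above about 55%, limit read from the data; inconclusive = no clear call, values can overlap the other calls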
ATG4B inhibitor – blocks human ATG4B protease cleavage of LC3 substrate; Q9Y4P1; 340,000 compounds, 0.51% hits; inhibition, % at 8.33 µM; ATG4B cleavage of LC3-PLA2, NBD-HPC fluorescence, 1 h; AID 504462; in the data active = inhibition above about 40%
Target sequence (Q9Y4P1 whole entry, looked up): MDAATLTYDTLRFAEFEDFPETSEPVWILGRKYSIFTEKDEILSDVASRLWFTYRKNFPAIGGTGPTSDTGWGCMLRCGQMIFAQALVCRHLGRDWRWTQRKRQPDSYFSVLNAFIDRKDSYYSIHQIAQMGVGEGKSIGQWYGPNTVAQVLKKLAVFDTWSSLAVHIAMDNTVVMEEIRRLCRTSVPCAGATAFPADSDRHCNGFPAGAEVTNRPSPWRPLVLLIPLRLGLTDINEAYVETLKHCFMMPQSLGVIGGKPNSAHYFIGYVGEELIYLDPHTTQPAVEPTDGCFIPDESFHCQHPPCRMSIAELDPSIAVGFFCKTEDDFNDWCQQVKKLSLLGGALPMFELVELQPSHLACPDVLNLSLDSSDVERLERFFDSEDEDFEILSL
ABCB6 inh 2 – inhibitors of human ABC transporter ABCB6. K562-ABCB6 porphyrin accumulation, flow cytometry, 1 h; active compounds read low. AID 602162. fluorescence ratio to DMSO, % at 10 µM. Q9NP58. 360,000 compounds, 0.19% hits;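 active = fluorescence ratio to DMSO below 75%, the collection mean minus 3 SD; inconclusive = too few cells collected in the well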;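 note: signal is porphyrin accumulated inside mitochondria; 100% equals median channel fluorescence of DMSO control wells; lower ratio means ABCB6 inhibition with less porphyrin fluorescence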
* = called active by the depositor; ! = a repeat was not active.

`CC(C)N(Cc1ccccc1)C(=O)CN1c2cccc3cccc(c23)S1(=O)=O` gave Arrestin-AP2 inh 5.2, Myeloid diff 2 inactive, NRP1-CendR mod 7.4, Granule exo inh 7.6, ATG4B inhibitor -16.8 and ABCB6 inh 2 94.0.
Cc1cc(C)nc(/N=C(\NC(=O)C(C)(C)C)Nc2ccccc2)n1 was read as Arrestin-AP2 inh 1.4, Myeloid diff 2 inactive, NRP1-CendR mod 10.7, Granule exo inh -5.1, ATG4B inhibitor -8.2 and ABCB6 inh 2 94.0.
Screening COc1cccc(OC)c1OCCN1CCCC1 returned Arrestin-AP2 inh 4.0, Myeloid diff 2 inactive, NRP1-CendR mod 4.9, Granule exo inh -12.3, ATG4B inhibitor -4.9 and ABCB6 inh 2 98.0.
Screening C[N+](C)(CC#Cc1ccccc1)CC(=O)c1ccccc1 returned Arrestin-AP2 inh 36.3, Myeloid diff 2 inactive, NRP1-CendR mod 41.9*, Granule exo inh 2.7, ATG4B inhibitor 16.9 and ABCB6 inh 2 97.0.
Screening Cc1cc(=O)oc2cc(OCC(=O)NC3(C#N)CCCCC3)ccc12 returned Myeloid diff 2 inactive, NRP1-CendR mod 0.3, Granule exo inh -0.9 and ABCB6 inh 2 99.0.
O=C(NC1=NCCS1)C1CCN(S(=O)(=O)c2ccccc2C(F)(F)F)CC1 was read as Arrestin-AP2 inh 24.8, Myeloid diff 2 inactive, NRP1-CendR mod 0.0, Granule exo inh -1.7, ATG4B inhibitor -2.8 and ABCB6 inh 2 99.0.
Screening C[C@@]12CCC=C[C@H]1[C@H](c1ccc3ccccc3c1)N(Cc1ccccc1)C2=O returned Arrestin-AP2 inh 19.5, Myeloid diff 2 inactive, NRP1-CendR mod 4.5, Granule exo inh 2.8, ATG4B inhibitor 16.7 and ABCB6 inh 2 94.0.
`COc1cccc(CNCCc2c[nH]c3ccccc23)c1OCc1ccc(F)cc1` gave Arrestin-AP2 inh -12.2, Myeloid diff 2 inactive, NRP1-CendR mod -4.5, Granule exo inh 30.7, ATG4B inhibitor 1.4 and ABCB6 inh 2 94.0.
Screening O=C(O)c1cc(-c2ccc(/C=C3/SC(=S)N(Cc4ccccc4)C3=O)o2)ccc1Cl returned Arrestin-AP2 inh 16.1, Myeloid diff 2 active, NRP1-CendR mod 133.8, Granule exo inh 90.0*, ATG4B inhibitor 16.1 and ABCB6 inh 2 206.0.
CCOc1ccc(S(=O)(=O)N2CCN(C(=O)c3sccc3C)CC2)cc1 was read as Arrestin-AP2 inh -4.0, Myeloid diff 2 inactive, NRP1-CendR mod 27.4*, Granule exo inh -7.2, ATG4B inhibitor -2.8 and ABCB6 inh 2 106.0.
Screening O=C1CC/C=C\C[C@@H](CC(=O)N(CCO)Cc2ccccc2)C(=O)N2CCC[C@H]2CO1 returned Arrestin-AP2 inh 15.5, Myeloid diff 2 inactive, NRP1-CendR mod -12.3, Granule exo inh 5.6, ATG4B inhibitor 4.0 and ABCB6 inh 2 102.0.
Screening O=C(CCN1C(=O)/C(=C/c2ccc(F)cc2)SC1=S)NNC(=O)c1cccnc1 returned Arrestin-AP2 inh 2.6, Myeloid diff 2 inactive, NRP1-CendR mod -14.1, Granule exo inh -3.3, ATG4B inhibitor 3.5 and ABCB6 inh 2 97.0.
`COCCn1cnc2c1c(=O)n(CC(=O)NC(=O)NC(C)(C)C)c(=O)n2Cc1ccccc1` gave Arrestin-AP2 inh -0.2, Myeloid diff 2 inactive, NRP1-CendR mod -6.1, Granule exo inh -7.9, ATG4B inhibitor -5.6 and ABCB6 inh 2 92.0.
For Cc1cccc(NC(=O)CS(=O)(=O)c2cn(C)c3ccccc23)c1 the results were Arrestin-AP2 inh 5.4, Myeloid diff 2 inactive, NRP1-CendR mod -1.9, Granule exo inh -9.5, ATG4B inhibitor -8.0 and ABCB6 inh 2 91.0.
O=C(NCCC1=CCCCC1)C1CC(=O)N(C2CCCCCC2)C1 (stereo unspecified) was read as Arrestin-AP2 inh 5.6, Myeloid diff 2 inactive, NRP1-CendR mod 21.3*, Granule exo inh 0.0, ATG4B inhibitor 8.5 and ABCB6 inh 2 92.0.
For CCC(=O)N(CC)C1=C(O)c2ccccc2C(=O)C1=O the results were Arrestin-AP2 inh 14.1, Myeloid diff 2 inactive, NRP1-CendR mod 9.6, Granule exo inh 92.5*, ATG4B inhibitor 1.4 and ABCB6 inh 2 113.0.
O=C(CN(C(=O)CCC(=O)Nc1ccccn1)c1ccc2c(c1)OCO2)NCc1ccco1 was read as Arrestin-AP2 inh 2.2, Myeloid diff 2 inactive, NRP1-CendR mod 21.6*, Granule exo inh -0.3, ATG4B inhibitor 0.0 and ABCB6 inh 2 99.0.
`CC1OC2CC(=O)OC2C2=C1C(=O)c1c(O)cccc1C2=O` (stereo unspecified) gave Myeloid diff 2 inactive, NRP1-CendR mod 38.0*, Granule exo inh 85.7* and ABCB6 inh 2 118.0.
Screening CC1(C)CC2CC(C)(CN2C(=O)COC(=O)c2ccccc2C(F)(F)F)C1 (stereo unspecified) returned Arrestin-AP2 inh 9.6, Myeloid diff 2 inactive, NRP1-CendR mod 2.0, Granule exo inh -0.7, ATG4B inhibitor 11.9 and ABCB6 inh 2 91.0.
For Cc1ccc(C)c(OCc2ccc(C(=O)NN)o2)c1 the results were Arrestin-AP2 inh 5.4, Myeloid diff 2 active, NRP1-CendR mod 2.0, Granule exo inh -1.4, ATG4B inhibitor -5.7 and ABCB6 inh 2 84.0.
`COc1cccc(OC)c1C(=O)Nc1ccccc1C(=O)N1CCCCCC1` gave Arrestin-AP2 inh -9.0, Myeloid diff 2 inactive, NRP1-CendR mod 10.1, Granule exo inh -0.6, ATG4B inhibitor -6.0 and ABCB6 inh 2 98.0.
`COc1ccccc1NC(=S)NCCc1ccccc1` gave Arrestin-AP2 inh 2.7, Myeloid diff 2 inactive, NRP1-CendR mod 29.5*, Granule exo inh -3.4, ATG4B inhibitor -15.8 and ABCB6 inh 2 85.0.
COc1ccc2[nH]c(=O)c(CN(C(=O)c3cccnc3)c3ccccc3C)cc2c1 was read as Arrestin-AP2 inh -9.2, Myeloid diff 2 inactive, NRP1-CendR mod -0.3, Granule exo inh -0.1, ATG4B inhibitor 23.6 and ABCB6 inh 2 95.0.
Screening Cc1cc(NC(=O)CSc2ncccc2C(=O)O)no1 returned Arrestin-AP2 inh -7.0, Myeloid diff 2 inactive, NRP1-CendR mod 4.8, Granule exo inh -0.4, ATG4B inhibitor -4.6 and ABCB6 inh 2 97.0.
`C[C@@H](NC(=O)c1[nH]cnc1C(=O)Nc1cccc(Cl)c1)c1ccccc1` gave Arrestin-AP2 inh 4.0, Myeloid diff 2 inactive, NRP1-CendR mod 26.5*, Granule exo inh 4.1, ATG4B inhibitor -22.8 and ABCB6 inh 2 91.0.
